Tests used:
[1] = Kinetic solubility of the compound at 200 uM incubated for 24 hrs at pH 7.4 by HPLC/UV analysis; format: physicochemical; conditions: buffer, pH 7.4, 24 h
Summary of the method: (§1)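 Shake-flask method: 10 mM DMSO stock diluted to 200 μM in phosphate buffer pH 2.0 or pH 7.4 (2% DMSO final). Shaken at 500 rpm, 24 h, room temperature, then filtered through polycarbonate membrane. Filtrate quantified by HPLC-UV against 1, 20 and 200 μM standards injected in duplicate.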

[2] = Kinetic solubility of the compound at 200 uM incubated for 24 hrs at pH 2 by HPLC/UV analysis; format: physicochemical; conditions: buffer, pH 2, 24 h; summary of the method: as §1
[3] = Drug uptake in BALB/c mouse plasma at 50 mg/kg, po measured after 24 hrs by LC/MS/MS analysis; format: ADME, organism-based; conditions: in vivo

| Compound | Kinetic_solubility [1] [µg/mL] | Kinetic_solubility [2] [µg/mL] | Drug uptake [3] |
| --- | --- | --- | --- |
| Cc1ccn2c(Nc3ccc(F)cc3)c(-c3ccccn3)nc2c1 | < 0.5 | 73 |  |
| Cc1ccn2c(NC3CCCC3)c(-c3ccc(N(C)C)cc3)nc2c1 | < 0.5 | 67 |  |
| Cc1ccc2nc(-c3ccccn3)c(Nc3ccc4c(c3)OCCO4)n2c1 | 8 | 72 |  |
| COc1ccn2c(Nc3ccc(F)cn3)c(-c3ccccn3)nc2c1 | > 76 | > 76 |  |
| COc1ccn2c(Nc3cc(F)cc(F)c3)c(-c3ccccn3)nc2c1 |  |  | Not Active |
| Clc1ccc2nc(-c3ccccn3)c(Nc3ccc4c(c3)OCCO4)n2c1 | < 0.5 | > 76 |  |
